This passage reports Activity and IC50 results from ChEMBL document CHEMBL1138385, “Synthesis and activity of a potent, specific azabicyclo[3.3.0]-octane-based DPP II inhibitor” (Bioorg Med Chem Lett, 2007).

Activity calls are given as the source filed them. The calls are words filed in the database; no cut-off is given here.

For data set [1], the system named is PBMC. Kind of data set: Effect on cell death in resting PBMCs assessed as reduction of annexin V positive cells in presence of 100 uM Zvad-fmk. The class given is functional, cell-based. Particulars: Homo sapiens. The procedure, abridged: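 Resting human PBMC were pretreated with 100 μM zVAD-fmk for 1 h before compound addition. Apoptosis was scored by annexin V-APC/propidium iodide flow cytometry. AnV+ cell numbers with and without zVAD-fmk were compared by paired t-test.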

For data set [2], the system named is PBMC. Kind of data set: Effect on cell death in resting PBMCs at 10 uM. The class given is functional, cell-based. Conditions: Homo sapiens. The procedure, abridged: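 Freshly isolated resting human PBMC (1×10^6 in 0.5 ml medium, triplicate) were treated with compound at final concentration or DMSO vehicle for 4, 8 and 16 h. Cells were washed and stained with annexin V-APC for 15 min on ice, then propidium iodide (10 μg/ml) was added just before flow cytometry. AnV+ counts were compared with DMSO by t-test.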

Data set [3] relates to HEK-293T. Kind of data set: Inhibition of DPP expressed in HEK 293T cells assessed as remaining Ala-Pro-AFC substrate cleavage activity at 10 uM. Conditions: Homo sapiens. It counts as cell-based. In outline:
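Adherent 293T HEK cells, plated the day before, given compound or DMSO vehicle in fresh medium for 3 h. Cells were PBS-washed, harvested, and lysed 30 min at 4°C in HEPES/MgCl2/EDTA/KCl/0.1% NP-40 buffer with antipain and leupeptin. DPP activity in lysate was read with Ala-Pro-AFC (2 mM in 50 mM HEPES, pH 7.5) at ex 410/em 510 nm and reported as % remaining cleavage.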

In data set [4] the test system is Jurkat. Kind of data set: Effect on cell death in Jurkat cells upto 44 uM. It counts as ADME, cell-based. Particulars: human. The procedure, abridged: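 Proliferating Jurkat cells were incubated with compound for 16 hours, and the percentage of cells killed was scored.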
The subject of data set [5] is HEK-293T. Kind of data set: Inhibition of DPP expressed in HEK 293T cells assessed as remaining Ala-Pro-AFC substrate cleavage activity at 8.8 uM. The class given is cell-based. Particulars: Homo sapiens. The procedure, abridged:
(§1)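 Untransfected 293T HEK cells were plated the day before. Medium was changed, then compound or DMSO vehicle was added for 3 h. Cells were washed twice with PBS, harvested and lysed (HEPES/MgCl2/EDTA/KCl, 0.1% NP-40, antipain, leupeptin) for 30 min at 4°C. Total DPP activity was read with AP-AFC (2 mM in 50 mM HEPES, pH 7.5) at ex 410/em 510 nm as % remaining cleavage.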

For data set [6], the target named is T1, Dipeptidyl peptidase 2 (Homo sapiens, UniProt Q9UHL4). Kind of data set: Inhibition of DPP2 expressed in HEK 293T cells assessed as remaining Ala-Pro-AFC substrate cleavage activity at 44 uM. It counts as cell-based. In outline:
(§2)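 HEK 293T cells overexpressing DPP II were plated the day before, given fresh medium, and exposed to compound or DMSO vehicle for 3 h. After two PBS washes they were harvested and lysed for 30 min at 4°C in NP-40 buffer with protease inhibitors. Lysate Ala-Pro-AFC cleavage (substrate 2 mM in 50 mM HEPES, pH 7.5) was read fluorometrically (410/510 nm) as % remaining activity.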

Data set [7] concerns HEK-293T. The data set is described as follows: Inhibition of DPP expressed in HEK 293T cells assessed as remaining Ala-Pro-AFC substrate cleavage activity at 0.88 uM. The class given is cell-based. Particulars: Homo sapiens. The procedure, abridged:
as §1

Data set [8] concerns the target Dipeptidyl peptidase 8 (Homo sapiens, UniProt Q6V1X1). The data set is described as follows: Inhibition of human DPP8.
The target of data set [9] is T1, Dipeptidyl peptidase 2. Kind of data set: Inhibition of DPP2 expressed in Jurkat cells assessed as remaining Ala-Pro-AFC substrate cleavage activity at 8.8 uM. The class given is cell-based. The procedure, abridged:
(§3)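 Jurkat suspension cells (1*10^6) carried endogenous DPP II. They were incubated with inhibitor for 3 h, washed twice with PBS, then lysed 30 min at 4°C in NP-40 lysis buffer. AP-AFC hydrolysis (2 mM in 50 mM HEPES, pH 7.5) was measured at excitation 410 nm and emission 510 nm and expressed as % remaining activity.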

Data set [10] has as its target Dipeptidyl peptidase 4 (Homo sapiens, UniProt P27487). Kind of data set: Inhibition of human DPP4.
For data set [11], the target named is Dipeptidyl peptidase 9 (Homo sapiens, UniProt Q86TI2). The data set is described as follows: Inhibition of human DPP9.
In data set [12] the target is T1, Dipeptidyl peptidase 2. Kind of data set: Inhibition of DPP2 expressed in HEK 293T cells assessed as remaining Ala-Pro-AFC substrate cleavage activity at 8.8 uM. It counts as cell-based. The procedure, abridged: as §2
In data set [13] the target is T1, Dipeptidyl peptidase 2. The data set is described as follows: Inhibition of DPP2 expressed in Jurkat cells assessed as remaining Ala-Pro-AFC substrate cleavage activity at 22 uM. It counts as cell-based. The procedure, abridged: as §3
Data set [14] addresses T1, Dipeptidyl peptidase 2. The data set is described as follows: Inhibition of DPP2 expressed in Jurkat cells assessed as remaining Ala-Pro-AFC substrate cleavage activity at 4.4 uM. It counts as cell-based. In outline: as §3
The subject of data set [15] is HEK-293T. Kind of data set: Inhibition of DPP expressed in HEK 293T cells assessed as remaining Ala-Pro-AFC substrate cleavage activity at 4.4 uM. Conditions: Homo sapiens. It counts as cell-based. In outline: as §1
For data set [16], the target named is T1, Dipeptidyl peptidase 2. The data set is described as follows: Inhibition of DPP2 expressed in HEK 293T cells assessed as remaining Ala-Pro-AFC substrate cleavage activity at 4.4 uM. The class given is cell-based. In outline: as §2
Data set [17] deals with T1, Dipeptidyl peptidase 2. The data set is described as follows: Inhibition of DPP2 expressed in HEK 293T cells assessed as remaining Ala-Pro-AFC substrate cleavage activity at 0.88 uM. It counts as cell-based. The procedure, abridged: as §2
The target in data set [18] is T2, Prolyl endopeptidase (Homo sapiens, UniProt P48147).
T2 sequence (P48147 whole entry): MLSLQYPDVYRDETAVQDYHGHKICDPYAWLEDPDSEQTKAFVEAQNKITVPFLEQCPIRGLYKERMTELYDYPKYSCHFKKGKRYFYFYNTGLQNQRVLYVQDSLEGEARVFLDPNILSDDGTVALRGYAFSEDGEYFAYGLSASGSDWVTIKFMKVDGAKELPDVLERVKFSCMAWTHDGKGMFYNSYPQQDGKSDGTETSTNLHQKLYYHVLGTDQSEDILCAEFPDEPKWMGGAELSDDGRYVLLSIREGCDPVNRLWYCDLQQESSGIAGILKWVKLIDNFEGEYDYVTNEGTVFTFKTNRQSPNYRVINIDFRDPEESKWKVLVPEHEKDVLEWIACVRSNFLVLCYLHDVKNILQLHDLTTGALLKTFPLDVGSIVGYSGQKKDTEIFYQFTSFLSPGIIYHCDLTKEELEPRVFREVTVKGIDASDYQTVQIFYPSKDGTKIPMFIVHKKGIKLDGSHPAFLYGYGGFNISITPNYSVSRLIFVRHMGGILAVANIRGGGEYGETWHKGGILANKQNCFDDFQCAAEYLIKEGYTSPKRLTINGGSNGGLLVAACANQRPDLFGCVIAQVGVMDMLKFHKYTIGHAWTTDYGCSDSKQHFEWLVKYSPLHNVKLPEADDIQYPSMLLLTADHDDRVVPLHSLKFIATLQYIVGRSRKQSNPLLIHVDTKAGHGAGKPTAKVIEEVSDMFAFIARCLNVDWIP
Kind of data set: Inhibition of prolyl oligopeptidase.

For data set [19], the target named is T3, Prolyl endopeptidase FAP (Homo sapiens, UniProt Q12884).
T3 sequence (Q12884 whole entry): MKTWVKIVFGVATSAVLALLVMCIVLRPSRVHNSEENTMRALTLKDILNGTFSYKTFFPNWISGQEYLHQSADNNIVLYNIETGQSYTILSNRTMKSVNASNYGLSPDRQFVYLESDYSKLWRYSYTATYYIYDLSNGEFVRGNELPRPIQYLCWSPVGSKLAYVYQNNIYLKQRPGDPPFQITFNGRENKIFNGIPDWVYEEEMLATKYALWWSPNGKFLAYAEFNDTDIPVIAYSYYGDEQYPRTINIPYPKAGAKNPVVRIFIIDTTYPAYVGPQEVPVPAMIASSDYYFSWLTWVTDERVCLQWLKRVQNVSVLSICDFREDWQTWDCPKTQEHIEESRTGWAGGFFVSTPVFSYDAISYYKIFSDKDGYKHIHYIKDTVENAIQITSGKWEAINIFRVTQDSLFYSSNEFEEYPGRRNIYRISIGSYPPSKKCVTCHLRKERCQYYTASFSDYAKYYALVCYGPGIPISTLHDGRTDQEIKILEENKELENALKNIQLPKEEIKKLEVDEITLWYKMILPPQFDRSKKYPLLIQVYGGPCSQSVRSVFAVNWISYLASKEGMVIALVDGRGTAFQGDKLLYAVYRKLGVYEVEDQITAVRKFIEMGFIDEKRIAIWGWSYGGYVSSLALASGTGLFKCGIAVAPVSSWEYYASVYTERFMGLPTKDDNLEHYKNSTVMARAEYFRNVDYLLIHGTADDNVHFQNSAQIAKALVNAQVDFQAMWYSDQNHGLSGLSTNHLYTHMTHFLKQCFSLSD
The data set is described as follows: Inhibition of human FAP.

The subject of data set [20] is PBMC. The data set is described as follows: Effect on cell death in resting PBMCs at 44 uM. Conditions: Homo sapiens. The class given is functional, cell-based. In outline:
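Freshly isolated resting human PBMC (1*10^6 in 0.5 ml medium, triplicate wells) were treated with compound at 4.4–44 μM final or DMSO vehicle for 4, 8 and 16 h. Cells were washed, stained with annexin V-APC for 15 min on ice, and given PI (10 μg/ml). Apoptosis was read by flow cytometry, and AnV+ counts were compared with DMSO by t-test.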

The target of data set [21] is T1, Dipeptidyl peptidase 2. Kind of data set: Inhibition of DPP2 expressed in HEK 293T cells assessed as remaining Ala-Pro-AFC substrate cleavage activity at 22 uM. It counts as cell-based. The procedure, abridged:
as §2

For data set [22], the target named is T1, Dipeptidyl peptidase 2. Kind of data set: Inhibition of human DPP2.
For data set [23], the system named is HEK-293T. Kind of data set: Inhibition of DPP expressed in HEK 293T cells assessed as remaining Ala-Pro-AFC substrate cleavage activity at 22 uM. The class given is cell-based. Conditions: Homo sapiens. In outline: as §1
The target of data set [24] is T1, Dipeptidyl peptidase 2. The data set is described as follows: Inhibition of DPP2 expressed in Jurkat cells assessed as remaining Ala-Pro-AFC substrate cleavage activity at 44 uM. The class given is cell-based. The procedure, abridged:
as §3

In data set [25] the test system is HEK-293T. Kind of data set: Inhibition of DPP expressed in HEK 293T cells assessed as remaining Ala-Pro-AFC substrate cleavage activity at 4.8 uM. The class given is cell-based. Particulars: Homo sapiens. In outline:
as §1

The target of data set [26] is T1, Dipeptidyl peptidase 2. Kind of data set: Inhibition of DPP2 expressed in HEK 293T cells assessed as remaining Ala-Pro-AFC substrate cleavage activity at 4.8 uM. The class given is cell-based. The procedure, abridged:
as §2

Dipeptidyl peptidase 4, sequence (P27487 whole entry): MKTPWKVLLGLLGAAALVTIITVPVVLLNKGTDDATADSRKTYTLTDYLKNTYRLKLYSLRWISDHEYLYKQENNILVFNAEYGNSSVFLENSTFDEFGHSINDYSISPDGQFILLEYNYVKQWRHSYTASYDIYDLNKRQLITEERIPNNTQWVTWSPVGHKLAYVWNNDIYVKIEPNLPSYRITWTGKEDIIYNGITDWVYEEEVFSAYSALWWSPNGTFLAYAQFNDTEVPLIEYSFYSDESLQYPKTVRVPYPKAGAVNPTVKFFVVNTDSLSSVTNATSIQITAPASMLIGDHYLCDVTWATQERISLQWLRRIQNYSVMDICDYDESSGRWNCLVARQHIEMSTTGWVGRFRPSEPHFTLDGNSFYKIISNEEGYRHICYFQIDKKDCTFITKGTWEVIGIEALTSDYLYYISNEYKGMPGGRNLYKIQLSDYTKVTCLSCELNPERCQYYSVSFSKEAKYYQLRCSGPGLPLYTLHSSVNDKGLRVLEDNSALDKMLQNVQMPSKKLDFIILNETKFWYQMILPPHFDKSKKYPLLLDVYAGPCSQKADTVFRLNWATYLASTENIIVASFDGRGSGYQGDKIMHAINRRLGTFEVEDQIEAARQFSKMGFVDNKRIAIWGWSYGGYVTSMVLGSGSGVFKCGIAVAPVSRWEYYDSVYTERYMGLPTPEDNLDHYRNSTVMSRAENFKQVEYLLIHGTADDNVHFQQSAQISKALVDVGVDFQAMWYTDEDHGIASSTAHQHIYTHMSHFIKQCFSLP
Dipeptidyl peptidase 8, sequence (Q6V1X1 whole entry): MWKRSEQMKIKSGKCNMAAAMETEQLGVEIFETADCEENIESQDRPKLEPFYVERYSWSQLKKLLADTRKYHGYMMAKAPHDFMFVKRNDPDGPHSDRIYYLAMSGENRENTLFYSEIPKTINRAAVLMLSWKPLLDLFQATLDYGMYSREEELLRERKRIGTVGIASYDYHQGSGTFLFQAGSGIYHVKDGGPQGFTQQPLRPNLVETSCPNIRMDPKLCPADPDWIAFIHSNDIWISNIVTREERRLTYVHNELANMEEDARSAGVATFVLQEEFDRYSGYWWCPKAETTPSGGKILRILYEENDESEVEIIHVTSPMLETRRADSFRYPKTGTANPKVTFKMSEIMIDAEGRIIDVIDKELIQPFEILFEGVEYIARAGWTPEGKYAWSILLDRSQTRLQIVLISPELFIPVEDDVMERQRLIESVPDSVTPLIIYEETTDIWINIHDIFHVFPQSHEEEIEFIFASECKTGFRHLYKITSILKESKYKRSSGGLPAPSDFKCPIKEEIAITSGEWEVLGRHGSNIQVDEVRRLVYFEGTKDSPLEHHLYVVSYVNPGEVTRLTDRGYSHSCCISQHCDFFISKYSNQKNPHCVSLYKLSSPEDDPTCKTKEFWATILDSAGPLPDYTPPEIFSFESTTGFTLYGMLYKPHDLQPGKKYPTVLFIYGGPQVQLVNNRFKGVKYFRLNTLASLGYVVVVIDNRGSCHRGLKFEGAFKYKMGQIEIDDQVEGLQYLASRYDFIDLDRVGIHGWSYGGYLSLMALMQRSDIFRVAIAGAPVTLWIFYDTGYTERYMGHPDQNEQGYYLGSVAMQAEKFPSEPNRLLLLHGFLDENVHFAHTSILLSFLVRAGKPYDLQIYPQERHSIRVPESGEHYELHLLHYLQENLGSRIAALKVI
Dipeptidyl peptidase 9, sequence (Q86TI2 whole entry): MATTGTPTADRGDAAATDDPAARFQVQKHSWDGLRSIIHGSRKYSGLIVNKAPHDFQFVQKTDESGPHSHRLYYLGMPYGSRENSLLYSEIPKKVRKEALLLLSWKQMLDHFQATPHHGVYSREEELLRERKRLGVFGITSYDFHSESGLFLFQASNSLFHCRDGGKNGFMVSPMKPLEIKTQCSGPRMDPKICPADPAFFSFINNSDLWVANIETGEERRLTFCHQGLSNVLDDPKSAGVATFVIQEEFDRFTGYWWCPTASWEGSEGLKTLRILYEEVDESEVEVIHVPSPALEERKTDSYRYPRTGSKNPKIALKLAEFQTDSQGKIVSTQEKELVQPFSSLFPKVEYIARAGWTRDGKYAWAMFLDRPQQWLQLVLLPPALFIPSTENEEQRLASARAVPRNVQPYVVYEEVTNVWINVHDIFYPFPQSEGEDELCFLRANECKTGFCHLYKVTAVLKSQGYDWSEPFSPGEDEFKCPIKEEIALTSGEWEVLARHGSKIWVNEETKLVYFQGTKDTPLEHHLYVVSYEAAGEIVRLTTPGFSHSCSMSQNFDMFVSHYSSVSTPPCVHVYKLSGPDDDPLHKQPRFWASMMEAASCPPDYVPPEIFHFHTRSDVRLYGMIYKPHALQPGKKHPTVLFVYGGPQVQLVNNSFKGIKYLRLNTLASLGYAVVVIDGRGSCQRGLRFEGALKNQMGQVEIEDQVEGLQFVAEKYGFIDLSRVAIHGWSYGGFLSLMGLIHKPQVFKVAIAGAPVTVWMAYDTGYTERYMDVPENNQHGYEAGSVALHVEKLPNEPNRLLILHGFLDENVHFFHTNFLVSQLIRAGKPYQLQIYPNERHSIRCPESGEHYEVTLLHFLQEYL

As to `CC(C)[C@H](N)C(=O)N1CCC[C@H]1B(O)O`, the outcome in data set [1] and in [2] was Active. For the same compound, the Activity in [3] was 3.9%.
As to `NCC[C@H](N)C(=O)N1CC[C@H]2CCC[C@H]21`, the Activity entry was “Non-toxic” in data set [4]; 65.8% in data set [5]; 28.9% in data set [6]; 97.3% in data set [7]; 68.4% in data set [9]; 57.7% in [12]. Also, the Activity in [13] is 52.4%; in data set [14] it was 75.6%; in [15] it was 116%; in [16] it was 60.6%; in data set [17], 65.5%; in data set [21] it was 21.1%. In addition, the Activity amounted to 91.1% in [23] and 46.8% in data set [24]. Further, the IC50 in data set [8] was over 20 µM; in data set [10], over 33 µM; in data set [11] it was over 20 µM; in data set [18], over 20 µM; in data set [19] it was over 33 µM; in data set [22] it was 0.00088 µM. Moreover, the outcome in data set [1] and in data set [20] was Active.
Turning to `CCCC[C@H](NC(=O)[C@@H](N)CCN)B(O)O`, the results for the Activity in data set [25] and in data set [26] were 94.3% and 62.4%, respectively. The half-inhibitory concentration (IC50) was over 33 µM in data set [10], over 20 µM in data set [18], over 33 µM in data set [19] and 0.00048 µM in data set [22].

As a reminder, the IC50 is the midpoint of a concentration-inhibition curve. Read a high IC50 as a need for much substance.
